The values below come from ChEMBL document CHEMBL1152827, “Bis-pyrazolines: synthesis, characterization and antiamoebic activity as inhibitors of growth of Entamoeba histolytica” (Eur J Med Chem, 2009).

The subject of test [1] is Entamoeba histolytica. As to the kind of experiment: Antiamoebic activity against Entamoeba histolytica HM-1:IMSS trophozoites after 72 hrs by microdilution method. The class given is functional, organism-based. In outline: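 E. histolytica HM1:IMSS trophozoites grown in TYIS-33 medium. Compounds dissolved in DMSO, diluted in medium to 1 mg/ml, then two-fold serial dilutions. Inoculum 1.7 × 10⁴ organisms/well. Plates gassed with N₂ and held at 37 °C for 72 h. Amoebae fixed in cold MeOH and stained with eosin, dye released with 0.1 N NaOH, OD read at 490 nm. Percent inhibition plotted against log dose; IC50 from linear regression.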
On the technique in general: Dilution methods test growth across graded concentrations, often in twofold steps.

Test [2] in a line: Cytotoxicity against human kidney epithelial cells after 44 hrs by MTT assay. The class given is cell-based. The following applies: Epithelial cell. On the technique in general: Tetrazolium assays rely on reduction of a dye to a coloured formazan, in cell work by metabolically active cells.
Test [3] in a line: Selectivity index, ratio of IC50 for human kidney epithelial cells to IC50 for Entamoeba histolytica HM-1:IMSS trophozoites. Set-up: species or system Epithelial cell. In a few lines: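 Safety index calculated as IC50 in human kidney epithelial cells (MTT, 44 h plus 4 h) divided by IC50 against E. histolytica HM1:IMSS (72 h eosin-stained microdilution assay).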

Bounds are passed on as bounds.

As usually defined, the IC50 is the concentration needed to halve the response being measured. Read a high IC50 as lower potency.

With `S=C(N1CCCC1)N1N=C(c2ccccc2)CC1c1ccc(C2CC(c3ccccc3)=NN2C(=S)N2CCCC2)cc1` (configuration not stated), the figures for the IC50 in test [1] and in test [2] were greater than 1800 nM and greater than 90000 nM, respectively. Also, the “Ratio IC50” value in test [3] was greater than 50.

`O=[N+]([O-])c1ccc(NC(=S)N2N=C(c3ccccc3)CC2c2ccc(C3CC(c4ccccc4)=NN3C(=S)Nc3ccc([N+](=O)[O-])cc3)cc2)cc1` (configuration not stated): the IC50 in test [1] is 420 nM; in test [2], greater than 90000 nM. Moreover, the “Ratio IC50” value in test [3] is reported as greater than 214.

Consider `S=C(NC1CCCC1)N1N=C(c2ccccc2)CC1c1ccc(C2CC(c3ccccc3)=NN2C(=S)NC2CCCC2)cc1` (configuration not stated), for which the IC50 in test [1] is greater than 1800 nM; in test [2] it was greater than 90000 nM. Further, the “Ratio IC50” value in test [3] is recorded as greater than 50.

Consider `S=C(NC1CCCCCCC1)N1N=C(c2ccccc2)CC1c1ccc(C2CC(c3ccccc3)=NN2C(=S)NC2CCCCCCC2)cc1` (configuration not stated), for which the IC50 in test [1] is 920 nM; in test [2], greater than 90000 nM. Also, the “Ratio IC50” value in test [3] is on record as greater than 97.8.

Regarding `NC(=S)N1N=C(c2ccccc2)CC1c1ccc(C2CC(c3ccccc3)=NN2C(N)=S)cc1` (configuration not stated), the half-inhibitory concentration (IC50) in test [1] was 1570 nM; in test [2], greater than 90000 nM. Besides, the “Ratio IC50” value in test [3] was greater than 57.3.

With `Cc1cccc(NC(=S)N2N=C(c3ccccc3)CC2c2ccc(C3CC(c4ccccc4)=NN3C(=S)Nc3cccc(C)c3)cc2)c1` (configuration not stated), the figures for the IC50 in test [1] and in test [2] were greater than 1800 nM and greater than 90000 nM, respectively. In test [3], the “Ratio IC50” value is greater than 50.

For the molecule `Fc1ccc(NC(=S)N2N=C(c3ccccc3)CC2c2ccc(C3CC(c4ccccc4)=NN3C(=S)Nc3ccc(F)cc3F)cc2)c(F)c1` (configuration not stated), the IC50 in test [1] is 620 nM; in test [2] it was greater than 90000 nM. For the same molecule, the “Ratio IC50” value in test [3] is greater than 145.

As to `S=C(NC1CCCCC1)N1N=C(c2ccccc2)CC1c1ccc(C2CC(c3ccccc3)=NN2C(=S)NC2CCCCC2)cc1` (configuration not stated), the IC50 in test [1] was 1160 nM; in test [2], greater than 90000 nM. Further, the “Ratio IC50” value in test [3] is greater than 77.6.

Consider `Cc1ccc(NC(=S)N2N=C(c3ccccc3)CC2c2ccc(C3CC(c4ccccc4)=NN3C(=S)Nc3ccc(C)cc3)cc2)cc1` (configuration not stated), for which the results for the IC50 in test [1] and in test [2] were greater than 1800 nM and greater than 90000 nM, respectively. Moreover, the “Ratio IC50” value in test [3] is greater than 50.

Consider `CN(Cc1ccccc1)C(=S)N1N=C(c2ccccc2)CC1c1ccc(C2CC(c3ccccc3)=NN2C(=S)N(C)Cc2ccccc2)cc1` (configuration not stated), for which the half-maximal inhibitory concentration (IC50) in test [1] is greater than 1800 nM; in test [2] it was greater than 90000 nM. Moreover, the “Ratio IC50” value in test [3] is greater than 50.

Turning to `Cc1ncc([N+](=O)[O-])n1CCO` [METRONIDAZOLE], the IC50 in test [2] was greater than 100000 nM. For the same molecule, in test [3], the “Ratio IC50” value is given as greater than 55.55.
